Reference: publication PMC4382910 (Angewandte Chemie (International ed. in English), 2014)

Test system: HeLa cells
Experiment: Protein fatty-acylation levels in cells by chemical reporter alk-14
Format: cell-based, human
Conditions: nuclear lysates, in-gel fluorescence, Sirt2 inhibitor
Procedure, shortened: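 HeLa cells with Sirt2 perturbed by siRNA knockdown or a selective Sirt2 inhibitor were cultured with fatty-acid chemical reporter alk-14. After harvest, cytosolic and nuclear lysates were prepared and core histones extracted. Reporter-labeled proteins were conjugated to a rhodamine dye by azide-alkyne click chemistry, and fatty-acylation levels were compared by fluorescence.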

Compound: N#C/C(=C\c1ccc(-c2cc(Cl)ccc2Cl)o1)C(=O)Nc1cccc2ncccc12 [AGK2]
- labeling of core histones by alk-14: enhanced
